High-throughput results from PubChem.
Not all results are given here.
Apaf-1 act: activators of human Apaf-1 apoptosome, primary screen, biochemical, DEVD-Rh110 fluorescence, uHTS. Apoptotic protease-activating factor 1 (Homo sapiens), O14727. Apaf-1 apoptosome caspase-3 activation; active compounds read low. activity change, negative = activation, % at 20 µM. hit rate 0.31% among 330,000;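 active means activity change at or below -40% at 20 µM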
Target sequence (O14727 whole entry, looked up): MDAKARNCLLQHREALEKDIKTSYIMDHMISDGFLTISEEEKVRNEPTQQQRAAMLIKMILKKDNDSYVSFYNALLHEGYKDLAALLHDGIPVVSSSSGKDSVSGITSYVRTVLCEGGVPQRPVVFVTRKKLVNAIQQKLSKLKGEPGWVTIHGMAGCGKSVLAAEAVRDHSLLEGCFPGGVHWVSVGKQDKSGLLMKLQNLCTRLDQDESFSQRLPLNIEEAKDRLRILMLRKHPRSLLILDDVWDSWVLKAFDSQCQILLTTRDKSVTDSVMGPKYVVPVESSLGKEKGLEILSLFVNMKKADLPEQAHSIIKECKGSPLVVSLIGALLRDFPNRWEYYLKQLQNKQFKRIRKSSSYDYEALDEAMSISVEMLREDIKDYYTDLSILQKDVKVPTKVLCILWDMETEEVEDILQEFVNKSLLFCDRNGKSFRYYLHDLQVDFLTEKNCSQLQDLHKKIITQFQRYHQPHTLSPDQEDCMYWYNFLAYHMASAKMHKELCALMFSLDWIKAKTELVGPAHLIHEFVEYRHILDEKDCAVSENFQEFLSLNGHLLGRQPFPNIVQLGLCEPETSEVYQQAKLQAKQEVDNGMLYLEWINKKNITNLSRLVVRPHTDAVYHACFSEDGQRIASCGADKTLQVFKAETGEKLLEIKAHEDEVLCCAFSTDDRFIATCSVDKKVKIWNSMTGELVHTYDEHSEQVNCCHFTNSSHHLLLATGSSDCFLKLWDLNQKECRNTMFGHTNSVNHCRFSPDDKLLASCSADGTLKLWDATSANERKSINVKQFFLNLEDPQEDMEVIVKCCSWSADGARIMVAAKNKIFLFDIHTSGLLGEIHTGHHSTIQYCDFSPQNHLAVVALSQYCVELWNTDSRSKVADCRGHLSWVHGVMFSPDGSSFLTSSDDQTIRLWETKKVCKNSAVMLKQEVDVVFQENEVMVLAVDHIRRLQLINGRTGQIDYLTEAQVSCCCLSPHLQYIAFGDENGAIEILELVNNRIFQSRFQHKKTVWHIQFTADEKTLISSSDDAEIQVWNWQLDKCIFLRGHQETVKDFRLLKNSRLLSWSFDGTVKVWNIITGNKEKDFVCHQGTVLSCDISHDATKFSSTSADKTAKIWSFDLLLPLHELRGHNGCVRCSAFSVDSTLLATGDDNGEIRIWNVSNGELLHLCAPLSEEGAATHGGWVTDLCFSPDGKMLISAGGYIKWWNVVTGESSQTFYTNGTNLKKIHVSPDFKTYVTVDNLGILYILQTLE
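Assay system – biochemical Apaf-1 apoptosome reconstitution · Medium – 20 mM HEPES buffer, pH 7.5, containing CHAPS and BSA · Incubation – 30 min preincubation, 50 min reaction, room temperature · Measured by – Caspase-3-released Rh110 fluorescence, 540 nm emission, 480 nm excitation · Read-out – Caspase-3 cleavage activity downstream of Apaf-1 activation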
Rh110 act interf: Rh110 fluorescence interference by putative Apaf-1 activators, confirmation, artefact control for Apaf-1 activator project, biochemical, 20 µM; shares compounds with Apaf-1 act; quenched caspase reaction, Ex480/Em540; fluorescence interference (activity change), % at 20 µM, hits read low; 980 tested, under 10 active;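 active means mean activity change at or below -40% when tested at 20 µM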
Apaf-1 act conf: Apaf-1 activators, single-dose retest, confirmation, biochemical, fluorescence, DEVD-Rh110, 20 µM; reconstituted apoptosome caspase-3 activity; active compounds read low; hit rate 5% among 980; activity change, negative = activation, % at 20 µM; shares compounds with Apaf-1 act;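 active means mean activity change at or below -40%, meaning activation of 40% or more, at 20 µM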
Fluor interf act: fluorescence interference of Apaf-1 activator hits, dose response, artefact control for Apaf-1 activator project; shares compounds with Apaf-1 act; fluorescence interference counterscreen, Apaf-1 activator assay; 55 tested, under 10 active; EC50, µM; call rule not given here
Of the large screens only hits and unclear results are named; the others gave an inactive call (follow-up assays come after a bar, where shown).

COc1cc(OC)c2c(-c3ccccc3)cc(=O)oc2c1C(CCN1CCCC(C)C1)c1ccc2c(c1)OCO2 (stereo unspecified)	none
OC(CNC1CCCc2ccccc21)COc1ccc2ccccc2c1 (stereo unspecified)	none
CC(C)(C)OC(=O)[C@H](CCCCN)NC(=O)c1[nH]cnc1C(=O)N[C@@H](Cc1ccccc1)C(=O)OCc1ccccc1	none
COc1cccc(CN(C)C(=O)c2ccc(C)c(S(=O)(=O)N3CCCCC3)c2)c1	none
O=C(N/N=C/c1ccc(-c2ccccc2[N+](=O)[O-])o1)c1cncc(Br)c1	none
NC(CO)C(=O)NNCc1ccc(O)c(O)c1O (stereo unspecified)	none
CC1=NN(c2ccccc2)C(=O)/C1=C/c1cccc(C)c1	none
N#Cc1c(N2CCCC2)nc(N)c2c(N)nc(N3CCCC3)cc12	none
CSc1nc2c(c(=O)[nH]c(=O)n2C)n1Cc1ccccc1	Apaf-1 act -48 | Rh110 act interf inactive | Apaf-1 act conf inactive
CC[C@@H](C)[C@@H]1CN([C@@H](CN2CCC[C@H]2CN2C(N)=NC[C@H]2CC(C)C)C(C)C)C(=N)N1CCc1ccc(Cl)c(Cl)c1	none
O=C(C[C@H]1C[C@H](C(=O)N2CCCCC2)[C@@]2(CCc3ccccc3)c3[nH]c4cc(-c5ccco5)ccc4c3CCN2C1=O)NCCN1CCOCC1	none
Cc1nc2c(=O)[nH]c(=S)n(C)c2nc1C	Apaf-1 act -263 | Rh110 act interf inactive | Apaf-1 act conf inactive
CCC/C(=C1/c2ccccc2C(=O)N1c1ccccc1)c1cnc(OC)nc1	none
COC(=O)c1[nH]c(=O)c2ccccc2c1O	none
Cc1ccc(N(C)S(=O)(=O)c2cccc(C(=O)Nc3ccc(C)cn3)c2)cc1	none
Cc1cccc(C)c1NC(=O)CN1CCN(CCCC(c2ccc(F)cc2)c2ccc(F)cc2)CC1	none
CCOC(=O)c1cc(C#N)c(N2CCN(c3ccccn3)CC2)nc1-c1ccccc1	Apaf-1 act -443 | Rh110 act interf inactive | Apaf-1 act conf inactive
COc1ccc(C(=O)Nn2cnc3scc(-c4cccs4)c3c2=O)c(O)c1	Apaf-1 act -391 | Rh110 act interf inactive | Apaf-1 act conf inactive
COc1cc(/C=C2\SC(=O)N(c3cccc(Cl)c3)C2=O)cc([N+](=O)[O-])c1O	Apaf-1 act -142 | Rh110 act interf inactive | Apaf-1 act conf -132 | Fluor interf act inactive
CN(CCO)c1nc(N)c2c(N)nc3c(c2c1C#N)CC(=O)N3Cc1cccs1	none
CN1CCN(CC(=O)N2CCn3c4c(c5cc(C6CCCCC6)ccc53)CCCC42)CC1 (stereo unspecified)	none
CCCCCCSc1ccc([C@@H]2[C@H]3C(=O)N(CC)C(=O)[C@H]3[C@]3(C(=O)OC)CCCN23)cc1	Apaf-1 act -225 | Rh110 act interf inactive | Apaf-1 act conf inactive
CCN(CC)CCOC(=O)c1ccc(N/C=C(/C#N)c2nc(-c3cccc(OC)c3)cs2)cc1	none
Cc1cc(C)n(-c2cc(Cl)cc(Cl)c2)c(=O)c1C#N	Apaf-1 act -403.0 | Rh110 act interf inactive | Apaf-1 act conf inactive
O=C(C(Cc1ccccc1)N1C(=O)c2ccccc2C1=O)N1c2ccccc2CCc2ccccc21 (stereo unspecified)	none
CC(C)C(=O)NC(c1cccs1)c1cc([N+](=O)[O-])c2cccnc2c1O (stereo unspecified)	none
CCN1CCN(S(=O)(=O)c2ccc(Cl)c(C(=O)Nc3ccccc3N3CCCC3)c2)CC1	Apaf-1 act -74 | Rh110 act interf inactive | Apaf-1 act conf inactive
COC(C[C@H]1O[C@@H]1C(=O)[C@H](C)OCc1ccccc1)OC	none
Oc1ccc(Br)cc1-c1nc2cnccn2c1NC1CCCC1	Apaf-1 act -566.0 | Rh110 act interf inactive | Apaf-1 act conf inactive
CCCC(=O)OC1CC(C)N(C(=O)c2ccccc2)c2ccc(C)cc21 (stereo unspecified)	Apaf-1 act -67 | Rh110 act interf inactive | Apaf-1 act conf inactive
C=CCNC(=O)C1(S(=O)(=O)c2ccccc2)CC=CC1	Apaf-1 act -384 | Rh110 act interf inactive | Apaf-1 act conf inactive
O=C1c2ccccc2-c2onc3ccc(NCc4ccco4)c1c23	none
O=P(CCCCCCCCCP(=O)(c1ccccc1)c1ccccc1)(c1ccccc1)c1ccccc1	none
NC(=O)CC1Nc2cccc3cccc(c23)NC1=O (stereo unspecified)	none
Cc1ccc2nc(/C(C#N)=C\c3ccc(N4CCOCC4)o3)[nH]c2c1	none
CC(=O)Nc1ccc(NC(=O)CC2Nc3cccc4cccc(c34)NC2=O)cc1 (stereo unspecified)	none
Cc1ccc(S(=O)(=O)/N=C2\C=C(Nc3ccc(O)cc3)C(=O)c3ccccc32)cc1	none
CC(C)(C)OC(=O)NCCCCCNC(=O)c1nc[nH]c1C(=O)NCCCCCNC(=O)OC(C)(C)C	Apaf-1 act -50 | Rh110 act interf inactive | Apaf-1 act conf inactive
O=C(O)CC1S/C(=N/N=C/c2ccc(-c3ccc(Cl)cc3[N+](=O)[O-])o2)NC1=O (stereo unspecified)	none
O=[N+]([O-])c1cc([N+](=O)[O-])c2nonc2c1Nc1ccc(O)cc1	none
OC(CNc1ccccc1)COc1ccc(OCC(O)CNc2ccccc2)cc1 (stereo unspecified)	Apaf-1 act -141 | Rh110 act interf inactive | Apaf-1 act conf inactive
NC(=S)NNc1cccc2cccnc12	none
CSc1cccc(NC(=O)c2cccc3cccnc23)c1	Apaf-1 act -72.5 | Rh110 act interf inactive | Apaf-1 act conf inactive
Cn1c(=O)[nH]c(=O)c2c1nc(Br)n2CC(O)COc1ccccc1 (stereo unspecified)	Apaf-1 act -50 | Rh110 act interf inactive | Apaf-1 act conf inactive
Oc1ccc(Cl)cc1CNc1cccc2cccnc12	none
COc1ccc(/C=N/NC(=O)CNC(=O)/C=C/c2ccco2)cc1OC	Apaf-1 act -408 | Rh110 act interf inactive | Apaf-1 act conf inactive
CCc1sc(NC(=O)CCC(=O)O)nc1-c1cc2ccccc2oc1=O	Apaf-1 act -222.7 | Rh110 act interf inactive | Apaf-1 act conf inactive
CCC(C)Sc1cccc(-c2nc3cc(C)ccn3c2NC2CCCCC2)c1 (stereo unspecified)	none
CC1CC(C)(C)NC(=O)O1 (stereo unspecified)	Apaf-1 act -88 | Rh110 act interf inactive | Apaf-1 act conf inactive
Cn1ccnc1C(O)c1ccc(OCc2ccccc2)cc1 (stereo unspecified)	Apaf-1 act -355 | Rh110 act interf inactive | Apaf-1 act conf inactive
O=C(O)C1CCCN(S(=O)(=O)c2ccc(-c3ccc(=O)[nH]n3)s2)C1 (stereo unspecified)	Apaf-1 act -350.5 | Rh110 act interf inactive | Apaf-1 act conf inactive
Cc1ccsc1C(=O)OCC(=O)Nc1c(C)n(C)n(-c2ccccc2)c1=O	Apaf-1 act -77 | Rh110 act interf inactive | Apaf-1 act conf inactive
COc1cccc(CN(C)C(=O)c2cc(S(=O)(=O)N3CCCCCC3)ccc2OC)c1	none
